Results of several laboratories.
Each line is one published result; the experiments were not run side by side.
Target: Phosphatidylinositol 4,5-bisphosphate 3-kinase catalytic subunit delta isoform (PIK3CD, Homo sapiens, UniProt O00329)
Residues used in one study (O00329 1-1044): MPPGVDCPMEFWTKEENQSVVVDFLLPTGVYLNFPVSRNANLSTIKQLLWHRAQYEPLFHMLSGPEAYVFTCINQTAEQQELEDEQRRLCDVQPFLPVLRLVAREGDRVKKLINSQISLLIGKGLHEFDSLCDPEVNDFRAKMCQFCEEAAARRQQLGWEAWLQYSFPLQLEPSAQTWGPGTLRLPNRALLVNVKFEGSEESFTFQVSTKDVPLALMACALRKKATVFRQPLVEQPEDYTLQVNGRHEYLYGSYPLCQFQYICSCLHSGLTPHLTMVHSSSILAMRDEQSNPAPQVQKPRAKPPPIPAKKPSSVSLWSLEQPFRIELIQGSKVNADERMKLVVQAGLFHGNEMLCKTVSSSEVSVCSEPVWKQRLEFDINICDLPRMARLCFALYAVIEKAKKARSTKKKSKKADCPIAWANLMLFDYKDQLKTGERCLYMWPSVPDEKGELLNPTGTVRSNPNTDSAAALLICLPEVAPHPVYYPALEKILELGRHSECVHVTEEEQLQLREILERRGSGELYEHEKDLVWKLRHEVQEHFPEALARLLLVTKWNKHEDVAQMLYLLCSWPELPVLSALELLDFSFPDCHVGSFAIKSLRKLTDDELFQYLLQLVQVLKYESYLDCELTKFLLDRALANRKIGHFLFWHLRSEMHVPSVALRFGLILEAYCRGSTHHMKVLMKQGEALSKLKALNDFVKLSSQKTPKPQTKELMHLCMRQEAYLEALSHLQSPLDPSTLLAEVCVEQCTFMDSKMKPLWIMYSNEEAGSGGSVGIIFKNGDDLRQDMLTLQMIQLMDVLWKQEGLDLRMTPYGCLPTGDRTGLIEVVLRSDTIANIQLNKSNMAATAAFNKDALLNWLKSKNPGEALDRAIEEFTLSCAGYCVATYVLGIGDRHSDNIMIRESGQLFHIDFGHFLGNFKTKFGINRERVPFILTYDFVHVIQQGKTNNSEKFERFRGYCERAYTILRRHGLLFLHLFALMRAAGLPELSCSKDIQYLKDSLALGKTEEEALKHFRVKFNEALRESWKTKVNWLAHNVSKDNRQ

With `Cc1cnn2ncc(-c3ccnc(N(C)C)n3)c2c1` the remaining binding was 100% (binding; 1 µM).
`O=C1NC(c2ccccn2)Sc2ccccc21` (centres unmarked) has a remaining binding of 51% (cell-free assay, competition with immobilised ligand; 1 µM).
The remaining binding of `CC1CCCN1c1nccc(-c2cnn3ncccc23)n1` (centres unmarked) is reported as 100% (binding; 1 µM).
`O=C(Nc1c[nH]nc1C(=O)NC1CCNCC1)c1cc(F)cc(F)c1` gave a remaining binding of 100% (binding, competition with immobilised ligand; 1 µM).
The remaining binding of `N[C@H]1CCN(c2nccc(-c3cnn4ncccc34)n2)C1` is reported as 100% (binding; 1 µM).
`CN(c1ccnc(CNc2nc(Nc3ccc4c(c3)CC(=O)N4)ncc2C(F)(F)F)n1)S(C)(=O)=O` has a remaining binding of 77% (cell-free assay, competition with immobilised ligand; 1 µM).
The remaining binding of `O=C(c1ccc(Nc2ncc(Cl)c(-c3ccc(Cl)s3)n2)cc1)N1CCC(N2CCCC2)CC1` is reported as 100% (binding, competition with immobilised ligand; 1 µM).
For `c1cnn2ncc(-c3ccnc(N4CCC45COC5)n3)c2c1`, the remaining binding was 69% (binding; 1 µM).
`CNC(=O)[C@@H]1CC[C@@H](n2c(-c3ccc4cnccc4c3)nc3ccc(C(=O)NCc4cccc(C(N)=O)c4)cc32)C1` gave a remaining binding of 100% (binding, competition with immobilised ligand; 1 µM).
With `O=C(c1ccc(Nc2nccc(-c3cc4ccccc4s3)n2)cc1)N1CCC(N2CCCC2)CC1` the remaining binding was 41% (binding, competition with immobilised ligand; 1 µM).
`CCOCCn1cc(C(=O)Nc2ccc(-n3nc(-c4cccnc4)cc3C(F)(F)F)cn2)ccc1=O` has a remaining binding of 100% (cell-free assay, competition with immobilised ligand; 1 µM).
For `O=C(NCCCN1CCOCC1)c1ccc(Nc2ncc(Cl)c(-c3ccc(Cl)s3)n2)cc1`, the remaining binding was 100% (binding, competition with immobilised ligand; 1 µM).
`Nc1ncc2c(n1)-c1c([nH]c3ccc(C#CC4CC4)cc13)CCCC2` has a remaining binding of 70% (binding, competition with immobilised ligand; 1 µM).
With `Cc1cc(-n2nc(Cc3cc(F)cc(C(F)(F)F)c3)nc2C)ccc1C(N)=O` the remaining binding was 52% (cell-free assay, competition with immobilised ligand; 1 µM).
For `C=CC(=O)N1CCC(C(=O)NCC(=O)N2CCN(c3nc(-c4cnc(N)nc4C(F)F)nc(N4CCOCC4)n3)CC2)CC1`, the remaining binding was 19% (binding, competition with immobilised ligand; 1 µM).
`COc1ccnn2ncc(-c3ccnc(N(C)C)n3)c12` gave a remaining binding of 68% (binding; 1 µM).
The remaining binding of `CCc1ccccc1C(=O)Nc1n[nH]c2c(C)c(F)c(C3C(C#N)=C(C)N(C)C(C)=C3C#N)cc12` is reported as 90% (cell-free assay, competition with immobilised ligand; 1 µM).
`C[C@@H]1CCN(c2nccc(-c3cnn4ncccc34)n2)C1` has a remaining binding of 100% (binding; 1 µM).
For `Cc1cc(NC(=O)c2cccc(S(F)(F)(F)(F)F)c2)cc(-n2ccn3nc(-c4cccnc4)cc23)c1`, the remaining binding was 100% (cell-free assay, competition with immobilised ligand; 1 µM).
For `c1cncc(-c2cccc(Nc3nccc(NC4CCCCC4)n3)c2)c1`, the remaining binding was 88% (binding, competition with immobilised ligand; 10 µM).
